Key:
Acetylcholinesterase = Acetylcholinesterase (Homo sapiens, UniProt P22303); experiment: Inhibition of human recombinant AchE after 20 mins by Ellman's method
Cholinesterase = Cholinesterase (Homo sapiens, UniProt P06276); experiment: Inhibition of human serum BuchE after 20 mins by Ellman's method
[1] = Inhibition of Amyloid beta 25-35 fibril formation
How it was run: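 In vitro assay of Aβ25-35 fibril formation read by UV-vis measurements, with electron microscopy also used. IC50 is the inhibitor concentration that lowers fibril formation to 50% of the untreated control value.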

[2] = Lipophilicity, log P of the compound; format: physicochemical; details: octanol/water
SH-SY5Y [3] = experiment: Neuroprotective effect against Amyloid beta 25-35-induced neurotoxicity in human SH-SY5Y cells assessed as neuronal viability at 10 to 30 uM after 3 hrs by MTT assay; format: functional
How it was run: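 SH-SY5Y cells were exposed 3 h to 10 µM Aβ25-35 peptide, with or without varied compound concentrations. Viability was measured by MTT and expressed as percentage of control cells, as mean ± SD of three independent experiments. Comparison was against the untreated sample by ANOVA with Dunnett post hoc test.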

SH-SY5Y [4] = experiment: Neuroprotective effect against Amyloid beta 25-35-induced neurotoxicity in human SH-SY5Y cells assessed as neuronal viability after 3 hrs by MTT assay; format: functional, cell-based
How it was run: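 Human neuronal-like SH-SY5Y cells were incubated 3 h with 10 µM Aβ25-35 peptide, with or without compound at 1-30 µM. Viability was read by colorimetric MTT assay. IC50 is the concentration giving 50% inhibition of peptide toxicity, as mean ± SD of at least two independent experiments.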

Chain of Cholinesterase (P06276 whole entry): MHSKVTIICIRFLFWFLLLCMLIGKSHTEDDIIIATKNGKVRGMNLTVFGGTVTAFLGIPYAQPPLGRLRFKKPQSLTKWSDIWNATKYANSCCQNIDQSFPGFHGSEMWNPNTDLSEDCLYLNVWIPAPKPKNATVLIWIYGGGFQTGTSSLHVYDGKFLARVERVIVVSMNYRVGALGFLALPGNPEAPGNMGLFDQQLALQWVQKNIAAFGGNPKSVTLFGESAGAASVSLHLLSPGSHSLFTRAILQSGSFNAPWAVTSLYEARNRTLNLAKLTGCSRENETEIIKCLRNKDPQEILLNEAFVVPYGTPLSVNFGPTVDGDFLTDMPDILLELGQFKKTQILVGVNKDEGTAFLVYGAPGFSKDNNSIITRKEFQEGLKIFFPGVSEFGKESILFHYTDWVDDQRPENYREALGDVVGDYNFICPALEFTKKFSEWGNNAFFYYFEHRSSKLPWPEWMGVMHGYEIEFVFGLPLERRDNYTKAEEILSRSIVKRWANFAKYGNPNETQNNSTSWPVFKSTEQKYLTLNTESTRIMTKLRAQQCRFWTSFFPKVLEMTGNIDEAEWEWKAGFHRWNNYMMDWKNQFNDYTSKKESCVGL
Chain of Acetylcholinesterase (P22303 whole entry): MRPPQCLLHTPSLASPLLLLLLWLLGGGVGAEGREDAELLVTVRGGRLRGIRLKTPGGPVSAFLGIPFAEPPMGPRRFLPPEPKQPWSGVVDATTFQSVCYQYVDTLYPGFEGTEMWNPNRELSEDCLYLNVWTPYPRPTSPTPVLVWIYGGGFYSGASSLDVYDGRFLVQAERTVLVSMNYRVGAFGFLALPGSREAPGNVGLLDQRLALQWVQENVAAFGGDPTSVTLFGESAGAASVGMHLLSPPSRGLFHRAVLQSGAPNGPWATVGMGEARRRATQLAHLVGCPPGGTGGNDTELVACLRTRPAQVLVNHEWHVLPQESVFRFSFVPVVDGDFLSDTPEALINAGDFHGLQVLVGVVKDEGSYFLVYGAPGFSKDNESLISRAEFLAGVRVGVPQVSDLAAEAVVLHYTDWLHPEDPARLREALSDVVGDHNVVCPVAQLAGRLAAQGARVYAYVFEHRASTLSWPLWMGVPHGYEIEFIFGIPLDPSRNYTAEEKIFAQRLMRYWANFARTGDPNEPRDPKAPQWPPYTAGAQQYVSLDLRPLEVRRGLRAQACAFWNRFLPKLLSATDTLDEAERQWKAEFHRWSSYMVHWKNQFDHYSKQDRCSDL

| SMILES | IC50 (Acetylcholinesterase) | IC50 (Cholinesterase) | IC50 [1] | logP [2] | Activity (SH-SY5Y [3]) | IC50 (SH-SY5Y [4]) |
| --- | --- | --- | --- | --- | --- | --- |
| COc1ccc(C(=O)c2c(-c3ccc(OCCCCCCCN(C)Cc4ccccc4)cc3)oc3ccccc23)cc1 | 281 µM | 89.1 µM | – | – | – | – |
| COc1cccc(C(=O)c2c(-c3ccc(OCCCCCCCN(C)Cc4ccccc4)cc3)oc3ccccc23)c1 | 127 µM | 21.7 µM | – | – | – | – |
| Cc1ccc(C(=O)c2c(-c3ccc(OCCCCCCCN(C)Cc4ccccc4)cc3)oc3ccccc23)cc1 | 10.5 µM | 1.82 µM | 13 µM | – | – | – |
| CN(CCCCCCCOc1ccc(-c2cc3ccccc3o2)cc1)Cc1ccccc1 | 32.6 µM | 0.28 µM | 7 µM | 6.8 | – | – |
| COc1ccc(C(=O)c2c(-c3ccc(OCCCCCCCN(C)Cc4ccccc4)cc3)oc3ccccc23)cc1OC | 177 µM | 74.1 µM | – | – | – | – |
| Cc1cccc(C(=O)c2c(-c3ccc(OCCCCCCCN(C)Cc4ccccc4)cc3)oc3ccccc23)c1 | 127 µM | 40.9 µM | – | – | – | – |
| CN(CCCCCCCOc1ccc(-c2oc3ccccc3c2C(=O)c2ccccc2)cc1)Cc1ccccc1 | 40.7 µM | 38.1 µM | 12.5 µM | 8 | 63% | 5.6 µM |
| CC(=O)c1c(-c2ccc(OCCCCCCCN(C)Cc3ccccc3)cc2)oc2ccccc12 | 17.4 µM | 1.83 µM | – | – | – | – |
| COc1cc(/C=C/C(=O)CC(=O)/C=C/c2ccc(O)c(OC)c2)ccc1O [CURCUMIN] | – | – | 10 µM | – | – | – |

Source: ChEMBL document CHEMBL1150277, “Benzofuran-based hybrid compounds for the inhibition of cholinesterase activity, beta amyloid aggregation, and abeta neurotoxicity” (J Med Chem, 2008)
